The term IC50 denotes the concentration at which inhibition is half-maximal. One may read the CC50 as the concentration that lowers cell viability or growth by half. High values mean lower toxicity to the cells, low ones greater toxicity to the cells. As usually defined, the inhibition is the relative decrease from the control value, in per cent. A low value points to a weak effect.

Data set [1] has as its system Leishmania amazonensis. Nature of the data set: Antileishmanial activity against Leishmania amazonensis IFLA/BR/1967/PH8 promastigotes after 72 hrs by MTT assay. Format: functional.
Data set [2] can be described thus: Hemolytic activity in human erythrocytes at 9.4 to 150 uM relative to control. Format: ADME, cell-based, Erythrocyte. As to conditions: read-out: Activity. An outline of the steps: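 Fresh human red cells suspended in PBS incubated with the compound; 1% saponin as positive control, untreated as negative; three experiments in triplicate.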
The nature of data set [3]: Cytotoxicity against mouse peritoneal macrophages after 72 hrs by MTT assay. Format: cell-based, Peritoneal macrophage. Particulars: peritoneal macrophages. A general note: Formazan colour is commonly taken as a measure of viable cells.
For data set [4], the system named is Leishmania amazonensis. Nature of the data set: Antileishmanial activity against Leishmania amazonensis IFLA/BR/1967/PH8 amastigotes infected in murine macrophages at 3.6 uM incubated for 72 hrs followed by compound washout measured after 72 hrs by microscopic method relative to control. Format: functional. As to conditions: IFLA/BR/1967/PH8, 72 h. The essentials: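 Macrophages infected with WT PH8 parasites treated 72 h at 33 °C, 5% CO2; washed twice in PBS, then held in drug-free Warren's medium + 10% serum at 25 °C for 72 h; viable promastigotes counted microscopically versus untreated; three independent experiments in duplicate.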

Data set [5] deals with Leishmania amazonensis. Nature of the data set: Induction of apoptosis in Leishmania amazonensis IFLA/BR/1967/PH8 promastigotes assessed as late apoptotic population at 2.5 uM after 24 hrs by Annexin V-FITC/PI staining based flow cytometric analysis (reference value: 2.62%). Format: functional.
Data set [6] relates to Leishmania amazonensis. Nature of the data set: Antileishmanial activity against Leishmania amazonensis IFLA/BR/1967/PH8 amastigotes transfected with red fluorescent protein infected in murine macrophages after 72 hrs by fluorometric analysis. Format: functional. Particulars: IFLA/BR/1967/PH8, 72 h. The essentials:
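Infected murine macrophages treated 0.78-100.0 µM for 72 h; fluorescence read at 540/600 nm for RFP parasites (PH8) and 485/528 nm for GFP parasites (Josefa strain); IC50 from three independent experiments in duplicate.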

Data set [7] has as its system Leishmania amazonensis. Nature of the data set: Induction of apoptosis in Leishmania amazonensis IFLA/BR/1967/PH8 promastigotes assessed as necrotic population at 5 uM after 24 hrs by Annexin V-FITC/PI staining based flow cytometric analysis (reference value: 0.03%). Format: functional. The essentials:
(§1)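 Exponential-phase WT promastigotes (1x10^7 cells/mL) cultured 24 h at 25 °C; stained annexin V-FITC plus PI, flow cytometry with 10,000 events gated on parasites; quadrant percentages; three independent experiments.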
Background: A flow cytometer gives signals particle by particle.

The nature of data set [8]: Selectivity index, ratio of CC50 for mouse peritoneal macrophages to IC50 for Leishmania amazonensis WHOM/BR/75/Josefa amastigotes transfected with green fluorescent protein. The essentials:
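SI = CC50 for mouse peritoneal macrophages / GFP amastigote IC50. […] IC50: macrophages infected with GFP-expressing Josefa-strain parasites, treated with 0.78–100.0 µM for 72 h; fluorescence read at 485 nm excitation/528 nm emission. Three experiments in duplicate.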

Data set [9] relates to Leishmania amazonensis. Nature of the data set: Induction of apoptosis in Leishmania amazonensis IFLA/BR/1967/PH8 promastigotes assessed as late apoptotic population at 5 uM after 24 hrs by Annexin V-FITC/PI staining based flow cytometric analysis (reference value: 2.62%). Format: functional. The essentials: as §1
Data set [10] deals with Leishmania amazonensis. Nature of the data set: Induction of apoptosis in Leishmania amazonensis IFLA/BR/1967/PH8 promastigotes assessed as necrotic population at 10 uM after 24 hrs by Annexin V-FITC/PI staining based flow cytometric analysis (reference value: 0.03%). Format: functional. An outline of the steps:
as §1

Data set [11] deals with Leishmania amazonensis. Nature of the data set: Induction of apoptosis in Leishmania amazonensis IFLA/BR/1967/PH8 promastigotes assessed as early apoptotic population at 5 uM after 24 hrs by Annexin V-FITC/PI staining based flow cytometric analysis (reference value: 5.29%). Format: functional. The essentials: as §1
Data set [12] can be described thus: Selectivity index, ratio of CC50 for mouse peritoneal macrophages to IC50 for Leishmania amazonensis IFLA/BR/1967/PH8 amastigotes. An outline of the steps:
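SI = CC50 for mouse peritoneal macrophages / amastigote IC50. […] IC50: WT-infected macrophages treated with 0.78–100.0 µM in sterile water; burden scored by counting amastigotes and infected/uninfected cells in at least 200 macrophages. Three experiments in duplicate.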

Data set [13] has as its system Leishmania amazonensis. Nature of the data set: Induction of lipid inclusions in Leishmania amazonensis IFLA/BR/1967/PH8 promastigotes at 20 uM after 24 hrs by Nile Red satining-based spectrofluorometric analysis relative to control. Format: functional. The essentials:
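WT (PH8) promastigotes at 1x10^7 cells/mL in exponential phase, cultured 24 h at 25 °C with or without 2.5–20.0 µM. Parasites incubated with Nile Red, then fluorescence measured spectrofluorometrically. Reported as arbitrary fluorescence units versus untreated parasites, mean of three experiments run in triplicate.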

In data set [14] the test system is Leishmania amazonensis. Nature of the data set: Induction of ROS accumulation in Leishmania amazonensis IFLA/BR/1967/PH8 promastigotes at 2.5 uM after 72 hrs by H2DCFDA staining-based fluorometric analysis relative to control. Format: functional. An outline of the steps: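 WT (PH8) promastigotes in exponential phase, untreated or exposed to 2.5–20.0 µM at 25 °C. Cells adjusted to 2x10^7 promastigotes in PBS, then loaded with H2DCFDA for 30 min in the dark at room temperature. Fluorescence read at ex 485/em 528 nm. Positive control was miltefosine 22.0 µM. Reported as arbitrary fluorescence units, mean of three independent experiments.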

Data set [15] deals with Leishmania amazonensis. Nature of the data set: Induction of apoptosis in Leishmania amazonensis IFLA/BR/1967/PH8 promastigotes assessed as late apoptotic population at 20 uM after 24 hrs by Annexin V-FITC/PI staining based flow cytometric analysis (reference value: 2.62%). Format: functional. An outline of the steps:
as §1

Consider `CC(=O)[O-].CCCCCCCCCCn1cc(CO)[n+](C)n1`, for which the results for the IC50 in the data set on Leishmania amazonensis [1] and with Leishmania amazonensis [6] were 2.6 µM and 1 µM, respectively. Moreover, in [2], the hemolysis at up to 150 µM is under 5%. The compound further came in with a CC50 at 72 h in data set [3] of 116 µM. The compound also registered an inhibition at 3.6 µM with Leishmania amazonensis [4] of 83.1%. Besides, the Activity in the data set on Leishmania amazonensis [5] turned out to be 0.82%; in the data set on Leishmania amazonensis [7], 0.3%; in the data set with Leishmania amazonensis [9] it was 1.58%; in the data set with Leishmania amazonensis [10] it was 2.18%; in the data set on Leishmania amazonensis [11], 39.1%; in the data set on Leishmania amazonensis [14], 38.4%. Besides, the Activity in the data set with Leishmania amazonensis [15] worked out at 16.88%. Also, the “Ratio CC50/IC50” value in data set [8] is 144.9; in data set [12], 128.8. In the data set on Leishmania amazonensis [13], the “fold change (FC)” value is 2.5.

The record behind these values is ChEMBL document CHEMBL4033653, “Effect of 1,2,3-triazole salts, non-classical bioisosteres of miltefosine, on Leishmania amazonensis” (Bioorg Med Chem, 2017).
